Laboratory results: ChEMBL document CHEMBL1132295, “Novel euglycemic and hypolipidemic agents. 4. Pyridyl- and quinolinyl-containing thiazolidinediones” (1999)

Assays:
[1] = system: Mus musculus; assay: Percentage reduction in plasma glucose after 6 days p.o. dosing at 30 mg/kg in db/db mice.; type: functional; conditions: route oral
Method in brief: (§1)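 Male C57BL/KsJ-db/db mice, 8 weeks old, 4–6 per group, given compound orally once daily for 6 days; vehicle controls received 0.5% CMC (10 mL/kg); rosiglitazone 30 mg/kg as standard. On the last day, retro-orbital blood was taken 1 h post-dose. Plasma glucose and triglyceride were measured by kits. % reduction = [1 − (TT/OT)/(TC/OC)] × 100, using day-0 and control values; mean ± SE, ANOVA, P<0.05.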

[2] = system: Mus musculus; assay: Compound was administered at a dose of 30 mg/kg/day to evaluate the percentage reduction in plasma triglyceride (TG) after 6 days of treatment in db/db mice via oral gavage.; type: functional; method in brief: as §1
[3] = system: Mus musculus; assay: Compound was administered at a dose of 3 mg/kg/day to evaluate the percentage reduction in plasma glucose(PG) after 14 days of treatment in db/db mice via oral gavage.
[4] = system: Mus musculus; assay: Compound was administered at a dose of 3 mg/kg/day to evaluate the percentage reduction in plasma triglyceride (TG) after 14 days of treatment in db/db mice via oral gavage.
[5] = system: Mus musculus; assay: Compound was administered at a dose of 20 mg/kg/day to evaluate the percentage reduction in plasma glucose(PG) after 14 days of treatment in db/db mice via oral gavage.
[6] = system: Mus musculus; assay: Compound was administered at a dose of 20 mg/kg/day to evaluate the percentage reduction in plasma triglyceride (TG) after 14 days of treatment in db/db mice via oral gavage.
[7] = system: Mus musculus; assay: Compound was administered at a dose of 30 mg/kg/day to evaluate the percentage reduction in plasma triglyceride (TG) after 6 days of treatment in db/db mice via oral gavage; Not significant.; type: functional, organism-based; method in brief: as §1
[8] = system: Mus musculus; assay: Compound was administered at a dose of 100 mg/kg/day to evaluate the percentage reduction in plasma triglyceride (TG) after 6 days of treatment in db/db mice via oral gavage.; type: functional; method in brief: as §1
[9] = system: Mus musculus; assay: Compound was administered at a dose of 100 mg/kg/day to evaluate the percentage reduction in plasma glucose(PG) after 6 days of treatment in db/db mice via oral gavage; Not significant.; type: functional, organism-based; method in brief: as §1
[10] = system: Mus musculus; assay: Compound was administered at a dose of 100 mg/kg/day to evaluate the percentage reduction in plasma glucose(PG) after 6 days of treatment in db/db mice via oral gavage.; type: functional; method in brief: as §1
[11] = system: Mus musculus; assay: Compound was administered at a dose of 100 mg/kg/day to evaluate the percentage reduction in plasma triglyceride (TG) after 6 days of treatment in db/db mice via oral gavage; Not significant.; type: functional, organism-based; method in brief: as §1
[12] = system: Mus musculus; assay: Compound was administered at a dose of 10 mg/kg/day to evaluate the percentage reduction in plasma triglyceride (TG) after 14 days of treatment in db/db mice via oral gavage.
[13] = system: Mus musculus; assay: Compound was administered at a dose of 10 mg/kg/day to evaluate the percentage reduction in plasma glucose(PG) after 14 days of treatment in ob/ob mice via oral gavage.
[14] = system: Mus musculus; assay: Compound was administered at a dose of 1 mg/kg/day to evaluate the percentage reduction in plasma glucose(PG) after 14 days of treatment in ob/ob mice via oral gavage.
[15] = system: Mus musculus; assay: Compound was administered at a dose of 3 mg/kg/day to evaluate the percentage reduction in plasma glucose(PG) after 14 days of treatment in ob/ob mice via oral gavage.
[16] = system: Mus musculus; assay: Compound was administered at a dose of 10 mg/kg/day to evaluate the percentage reduction in plasma glucose(PG) after 14 days of treatment in db/db mice via oral gavage.
[17] = system: Mus musculus; assay: Compound was administered at a dose of 30 mg/kg/day to evaluate the percentage reduction in plasma glucose(PG) after 14 days of treatment in ob/ob mice via oral gavage.
[18] = system: Mus musculus; assay: Compound was administered at a dose of 30 mg/kg/day to evaluate the percentage reduction in plasma triglyceride (TG) after 14 days of treatment in ob/ob mice via oral gavage.
[19] = system: Mus musculus; assay: Compound was administered at a dose of 10 mg/kg/day to evaluate the percentage reduction in plasma triglyceride (TG) after 14 days of treatment in ob/ob mice via oral gavage.
[20] = system: Mus musculus; assay: Compound was administered at a dose of 1 mg/kg/day to evaluate the percentage reduction in plasma triglyceride (TG) after 14 days of treatment in ob/ob mice via oral gavage.
[21] = system: Mus musculus; assay: Compound was administered at a dose of 3 mg/kg/day to evaluate the percentage reduction in plasma triglyceride (TG) after 14 days of treatment in ob/ob mice via oral gavage.

`O=C1NC(=O)C(Cc2ccc(OCC3CN(c4ccccn4)CCO3)cc2)S1` (stereo not drawn) [listing 1 of 2 here] was tested, and the Reduction [1] was 57.5%.

For `CN(CCOc1ccc(CC2SC(=O)NC2=O)cc1)c1ccccn1` (stereo in doubt; form 2) [ROSIGLITAZONE], the Reduction ([1]; 30 mg/kg) was 35% and the Reduction [2] was 40.21%.

For `O=C(O)/C=C\C(=O)O.O=C1NC(=O)C(Cc2ccc(OC[C@@H]3CCCN3c3ccccn3)cc2)S1` (stereo partly drawn), the Reduction [1] was 62.5%, the Reduction [3] was 8.5% and the Reduction [4] was 41.5%. It also gave a Reduction [2] of 44.75%, a Reduction [5] of 41.25% and a Reduction [6] of 34.5%.

`O=C1NC(=O)/C(=C/c2ccc(OCC3CN(c4ccccn4)CCO3)cc2)S1` (stereo not drawn) [listing 1 of 2 here] was tested, and the Reduction [7] was “Not significant”.

In the case of `O=C1NC(=O)/C(=C/c2ccc(OCC3CCN(c4ccccn4)CC3)cc2)S1`, the Reduction [8] is reported as 27.33% and the Reduction [9] is reported as “Not significant”.

With `O=C1NC(=O)/C(=C/c2ccc(OC[C@@H]3CCCN3c3ccc4ccccc4n3)cc2)S1` the Reduction [10] was 63.75% and the Reduction [11] was “Not significant”.

`O=C1NC(=O)C(Cc2ccc(OC[C@@H]3CCCN3c3ccccn3)cc2)S1` (stereo partly drawn) was tested, and the Reduction [1] was 52.25% and the Reduction [2] was 65.5%.

For `O=C1[N-]C(=O)C(Cc2ccc(OCC3CN(c4ccccn4)CCO3)cc2)S1.[Na+]` (stereo not drawn), the Reduction [1] was 63.5%, the Reduction [12] was 39% and the Reduction [3] was 34.67%. For the same molecule, the Reduction [4] was 39.25%, the Reduction [2] was 56.75% and the Reduction [13] was 39.8%. For the same molecule, the Reduction [14] was 30%, the Reduction [15] was 35.6% and the Reduction [16] was 66%.

In the case of `Cl.O=C1NC(=O)/C(=C/c2ccc(OC[C@@H]3CCCN3c3ccccn3)cc2)S1`, the Reduction [1] is reported as 70.8%, the Reduction [12] is reported as 43.8% and the Reduction [3] is reported as 53.8%. It also gave a Reduction [17] of 37.2%, a Reduction [2] of 31.7% and a Reduction [18] of 53%. It also gave a Reduction [19] of 35%, a Reduction [13] of 42.4% and a Reduction [14] of 18.8%. For the same molecule, the Reduction [15] was 50.2%, the Reduction [16] was 61% and the Reduction [20] was 46.6%. It also gave a Reduction [21] of 39.33%.

For `O=C1NC(=O)C(Cc2ccc(OC[C@@H]3CCCN3c3ccc4ccccc4n3)cc2)S1` (stereo partly drawn) [listing 1 of 2 here], the Reduction [7] was “Not significant”.

Work on `O=C1NC(=O)C(Cc2ccc(OC[C@@H]3CCCN3c3ccc4ccccc4n3)cc2)S1` (stereo partly drawn) [listing 2 of 2 here] yielded a Reduction [1] of 72.25% and a Reduction [2] of 49%.

For `O=C1NC(=O)/C(=C\c2ccc(OC[C@@H]3CCCN3c3ccccn3)cc2)S1`, the Reduction [10] was 57% and the Reduction [8] was 77.75%.

For `CN(CCOc1ccc(CC2SC(=O)NC2=O)cc1)c1ccccn1` (stereo in doubt; form 1) [ROSIGLITAZONE], the Reduction ([1]; 30 mg/kg) was 64.6%, the Reduction [12] was 35.25% and the Reduction [3] was 41.6%. The Reduction [4] was 47%, the Reduction [2] was 41% and the Reduction [16] was 47.25%.

`Cc1cc(N2CCC[C@H]2COc2ccc(CC3SC(=O)NC3=O)cc2)nc2ccccc12.Cl` (stereo partly drawn) showed a Reduction [1] of 25.25% and a Reduction [2] of 42%.

Work on `Cl.O=C1NC(=O)C(Cc2ccc(OC[C@@H]3CCCN3c3ccc4ccccc4n3)cc2)S1` (stereo partly drawn) yielded a Reduction [1] of 15.75%.

Work on `CN(CCOc1ccc(/C=C2\SC(=O)NC2=O)cc1)c1ccccn1` yielded a Reduction [10] of 55.5% and a Reduction [8] of 35%.

With `Cl.O=C1NC(=O)C(Cc2ccc(OC[C@@H]3CCCN3c3ccccn3)cc2)S1` (stereo partly drawn) the Reduction [1] was 50.5% and the Reduction [2] was 50.5%.

With `O=C1NC(=O)/C(=C/c2ccc(OCC3CN(c4ccccn4)CCO3)cc2)S1` (stereo not drawn) [listing 2 of 2 here] the Reduction [10] was 55.25% and the Reduction [8] was 52.5%.

In the case of `O=C1NC(=O)C(Cc2ccc(OCC3CN(c4ccccn4)CCO3)cc2)S1` (stereo not drawn) [listing 2 of 2 here], the Reduction [7] is reported as “Not significant”.

`Cc1cc(N2CCC[C@H]2COc2ccc(CC3SC(=O)[N-]C3=O)cc2)nc2ccccc12.[Na+]` (stereo partly drawn) showed a Reduction [1] of 30.25% and a Reduction [2] of 58.5%.

Work on `O=C1NC(=O)/C(=C/c2ccc(OC3CCN(c4ccccn4)CC3)cc2)S1` yielded a Reduction [10] of 38% and a Reduction [8] of 40.25%.

`Cl.O=C1NC(=O)/C(=C/c2ccc(OCC3CN(c4ccccn4)CCO3)cc2)S1` (stereo not drawn) showed a Reduction [1] of 35.5%.

In the case of `O=C1[N-]C(=O)C(Cc2ccc(OC[C@@H]3CCCN3c3ccc4ccccc4n3)cc2)S1.[Na+]` (stereo partly drawn), the Reduction [1] is reported as 61.5% and the Reduction [2] is reported as 24.75%.

With `Cc1cc(N2CCC[C@H]2COc2ccc(CC3SC(=O)NC3=O)cc2)nc2ccccc12` (stereo partly drawn) the Reduction [1] was 40.5% and the Reduction [2] was 66.25%.

Molecule `O=C1[N-]C(=O)C(Cc2ccc(OC[C@@H]3CCCN3c3ccccn3)cc2)S1.[Na+]` (stereo partly drawn) has a Reduction [1] of 65.5%.

Work on `O=C1[N-]C(=O)/C(=C/c2ccc(OC[C@@H]3CCCN3c3ccccn3)cc2)S1.[Na+]` yielded a Reduction [1] of 56.5% and a Reduction [2] of 56%.

Molecule `O=C(O)/C=C\C(=O)O.O=C1NC(=O)/C(=C/c2ccc(OC[C@@H]3CCCN3c3ccccn3)cc2)S1` has a Reduction [1] of 63.6%, a Reduction [12] of 78.4% and a Reduction [3] of 12.75%. For the same molecule, the Reduction [4] was 75%, the Reduction [17] was 73% and the Reduction [2] was 66.4%. The Reduction [18] was 68.5%, the Reduction [19] was 41.5% and the Reduction [13] was 69.25%. It also gave a Reduction [14] of 52.4%, a Reduction [15] of 40.25% and a Reduction [16] of 49.6%. For the same molecule, the Reduction [20] was 65.75% and the Reduction [21] was 59%.

`Cc1cc(N2CCC[C@H]2COc2ccc(CC3SC(=O)NC3=O)cc2)nc2ccccc12.O=C(O)/C=C\C(=O)O` (stereo partly drawn) gave a Reduction [2] of 53%.

Molecule `O=C1NC(=O)/C(=C/c2ccc(OCCN3CCN(c4ccccn4)CC3)cc2)S1` has a Reduction [10] of 35.75% and a Reduction [8] of 69.75%.
